The record followed here is ChEMBL document CHEMBL1144027, “Synthesis and antimycobacterial evaluation of newer 1-cyclopropyl-1,4-dihydro-6-fluoro-7-(substituted secondary amino)-8-methoxy-5-(sub)-4-oxoquinoline-3-carboxylic acids” (Bioorg Med Chem, 2008).

Structures are written as SMILES. Converted amounts (≈) assume the structure as drawn. Bounds are passed on as bounds.

Data set [1] concerns Mycolicibacterium smegmatis. Kind of data set: Antimycobacterial activity against Mycobacterium smegmatis MC2 by agar dilution method. Format: functional. Summed up: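 Agar dilution in Middlebrook 7H11 agar with OADC, run along NCCLS-recommended lines; M. smegmatis ATCC 14468 (MC2); MIC determined in duplicate.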
(In general: Agar dilution tests growth on a series of plates holding different concentrations.)

Data set [2] has as its system Mycobacterium tuberculosis. Kind of data set: Antimycobacterial activity against Mycobacterium tuberculosis H37Rv by agar dilution method. Format: functional. The method in brief:
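Agar dilution MIC on Middlebrook 7H11 agar with OADC, following the NCCLS-recommended approach, run in duplicate. The MDR clinical isolate was resistant to isoniazid, rifampicin, ethambutol and ofloxacin.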

Data set [3] deals with Mus musculus. Kind of data set: Phototoxicity in Swiss albino mouse assessed as ear thickness at 140 mg/kg, po after 4 hrs of irradiation. Format: organism-based. Also noted: dose 140 mg/kg, route oral. The conditions noted are these: in vivo. Summed up:
(§1)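 Female Swiss albino mice (~2 months, 20-25 g), fasted ≥18 h, single 140 mg/kg oral gavage dose; groups of 6 (compound, lomefloxacin HCl 140 mg/kg, 0.5% carboxymethylcellulose vehicle 10 ml/kg); UV irradiation 4 h (~18 J/cm²) right after dosing; both ears scored for erythema, oedema, thickness pre-dose, at end of irradiation, and ~24-96 h; thickness given as mean of both ears ± SEM.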

In data set [4] the test system is Mus musculus. Kind of data set: Phototoxicity in Swiss albino mouse assessed as ear thickness at 140 mg/kg, po after 24 hrs of irradiation. In kind it is organism-based. Also noted: dose 140 mg/kg, route oral. The following applies: in vivo. Summed up: as §1
Data set [5] concerns Mus musculus. In words: Phototoxicity in Swiss albino mouse assessed as ear thickness at 140 mg/kg, po after 48 hrs of irradiation. On the set-up: dose 140 mg/kg, route oral. The conditions noted are these: in vivo. In kind it is organism-based. Summed up:
as §1

The subject of data set [6] is Mus musculus. Kind of data set: Phototoxicity in Swiss albino mouse assessed as ear thickness at 140 mg/kg, po after 72 hrs of irradiation. In kind it is organism-based. On the set-up: dose 140 mg/kg, route oral. The conditions noted are these: in vivo. Summed up: as §1
Data set [7] has as its system Mus musculus. Kind of data set: Phototoxicity in Swiss albino mouse assessed as ear thickness at 140 mg/kg, po after 96 hrs of irradiation. Format: organism-based. On the set-up: dose 140 mg/kg, route oral. The conditions noted are these: in vivo. Summed up:
as §1

Data set [8] concerns Mus musculus. Kind of data set: Phototoxicity in Swiss albino mouse assessed as erythema incidence at 140 mg/kg, po after 4 hrs of irradiation. In kind it is organism-based. On the set-up: dose 140 mg/kg, route oral. The conditions noted are these: in vivo. Summed up: as §1
The test system of data set [9] is Mus musculus. In words: Phototoxicity in Swiss albino mouse assessed as erythema incidence at 140 mg/kg, po after 24 hrs of irradiation. In kind it is organism-based. Also noted: dose 140 mg/kg, route oral. The following applies: in vivo. Summed up: as §1
Data set [10] deals with Mus musculus. Kind of data set: (§2) Phototoxicity in Swiss albino mouse assessed as erythema incidence at 140 mg/kg, po after 48 hrs of irradiation. In kind it is organism-based. Also noted: dose 140 mg/kg, route oral. The following applies: in vivo. Summed up: as §1
The subject of data set [11] is Mus musculus. The description is as §2. Format: organism-based. On the set-up: dose 140 mg/kg, route oral. The conditions noted are these: in vivo. The method in brief:
as §1
This is another data set of the same source.

Data set [12] relates to Mus musculus. Kind of data set: Phototoxicity in Swiss albino mouse assessed as erythema incidence at 140 mg/kg, po after 96 hrs of irradiation. Format: organism-based. On the set-up: dose 140 mg/kg, route oral. The following applies: in vivo. Summed up:
as §1

Another data set has as its system Vero. Kind of data set: Cytotoxicity against african green monkey Vero cells after 72 hrs by MTT assay. In kind it is cell-based. The following applies: Chlorocebus sabaeus. Summed up:
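Mammalian Vero cells exposed to compounds at 62.5 µg/ml for 72 h; viability read by cellular conversion of MTT to formazan (Cell Titer 96 non-radioactive proliferation assay).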
In general terms: Tetrazolium dyes change colour on reduction, which living cells bring about.

Data set [13] addresses DNA gyrase subunit B (Mycobacterium smegmatis (strain ATCC 700084 / mc(2)155), UniProt A0QNE0). Kind of data set: Inhibition of Mycobacterium smegmatis MC2 DNA gyrase GyrB ATPase supercoiling activity. On the set-up: species or system Mycolicibacterium smegmatis. Summed up: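 Gyrase purified from M. smegmatis MC2 cells; compounds in DMSO pre-incubated with enzyme, then 400 ng relaxed pUC18 added in 35 mM Tris-HCl pH 7.5, 5 mM MgCl2, 25 mM K glutamate, 2 mM spermidine, 2 mM ATP, BSA, tRNA, 5% glycerol; 30 min; heat-stopped 65 °C 15 min; agarose gel, ethidium bromide staining; ciprofloxacin 10 µg/ml and 5% DMSO controls.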

Chain of DNA gyrase subunit B (Mycobacterium smegmatis (strain ATCC 700084 / mc(2)155), UniProt A0QNE0) (A0QNE0 whole entry): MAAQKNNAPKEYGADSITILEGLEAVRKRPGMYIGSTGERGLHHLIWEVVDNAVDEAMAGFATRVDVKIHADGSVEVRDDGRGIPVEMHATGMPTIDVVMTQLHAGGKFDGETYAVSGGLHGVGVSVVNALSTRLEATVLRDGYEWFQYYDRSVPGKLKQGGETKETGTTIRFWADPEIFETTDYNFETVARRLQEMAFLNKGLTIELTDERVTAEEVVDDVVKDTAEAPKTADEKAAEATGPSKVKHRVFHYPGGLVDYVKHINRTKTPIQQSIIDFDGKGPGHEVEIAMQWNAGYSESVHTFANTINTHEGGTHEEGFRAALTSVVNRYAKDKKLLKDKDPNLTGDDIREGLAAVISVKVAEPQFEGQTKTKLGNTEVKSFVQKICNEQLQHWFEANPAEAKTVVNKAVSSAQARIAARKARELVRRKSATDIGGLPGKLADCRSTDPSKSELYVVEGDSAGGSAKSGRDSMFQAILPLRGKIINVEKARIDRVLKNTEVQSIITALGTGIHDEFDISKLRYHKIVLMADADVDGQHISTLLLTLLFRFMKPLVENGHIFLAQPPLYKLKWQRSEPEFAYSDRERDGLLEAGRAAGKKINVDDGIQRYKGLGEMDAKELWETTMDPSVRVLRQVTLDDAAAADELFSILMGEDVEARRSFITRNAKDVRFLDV

In the case of `COc1c(N2CCN(C(c3ccccc3)c3ccc(Cl)cc3)CC2)c(F)cc2c(=O)c(C(=O)O)cn(C3CC3)c12` (stereo not drawn), the minimum inhibitory concentration (MIC) – broadly, the least concentration at which growth counts as inhibited – in data set [1] was 44.5 µM (≈ 25 µg/mL); in data set [2], 11.1 µM (≈ 6.25 µg/mL).

In the case of `CCn1cc(C(=O)O)c(=O)c2cc(F)c(N3CCNC(C)C3)c(F)c21` (stereo not drawn) [LOMEFLOXACIN], the Activity with Mus musculus [3] is 0.4 mm; in the data set with Mus musculus [4], 0.48 mm; with Mus musculus [5], 0.53 mm; in the data set on Mus musculus [6] it was 0.64 mm; with Mus musculus [7] it was 0.6 mm; with Mus musculus [8], “Toxic”. The Activity result in the data set on Mus musculus [9], with Mus musculus [10], in the data set with Mus musculus [11] and with Mus musculus [12] was “Toxic” in each case.

Turning to `COc1c(N2CC(C)OC(C)C2)c(F)c([N+](=O)[O-])c2c(=O)c(C(=O)O)cn(C3CC3)c12` (stereo not drawn), the minimum inhibitory concentration (MIC) in data set [1] amounted to 1.79 µM (≈ 0.779 µg/mL); in [2], 0.89 µM (≈ 0.388 µg/mL). For the same compound, the 50% inhibitory concentration (IC50) (as a rule, the concentration that gives 50% inhibition) with Vero is 144 µM; in [13] it was 115 µM. The Activity with Mus musculus [3] is reported as 0.29 mm; in the data set with Mus musculus [4], 0.35 mm; in the data set with Mus musculus [5], 0.36 mm; in the data set on Mus musculus [6], 0.34 mm; in the data set on Mus musculus [7], 0.33 mm; in the data set on Mus musculus [9], “Non-toxic”. In addition, the Activity entry in the data set on Mus musculus [10], in the data set on Mus musculus [11] and in the data set with Mus musculus [12] was “Non-toxic” each time.

As to `COc1c(N2COCC2(C)C)c(F)c([N+](=O)[O-])c2c(=O)c(C(=O)O)cn(C3CC3)c12`, the results for the MIC in [1] and in data set [2] were 3.7 µM (≈ 1.56 µg/mL) and 1.85 µM (≈ 0.78 µg/mL), respectively. This compound also yielded an IC50 in the data set with Vero of 148 µM.

As for `COc1c(N2CCc3ccccc3C2C(=O)NC(C)(C)C)c(F)c([N+](=O)[O-])c2c(=O)c(C(=O)O)cn(C3CC3)c12` (stereo not drawn), the MIC in [1] was 2.82 µM (≈ 1.56 µg/mL); in [2], 1.41 µM (≈ 0.779 µg/mL). The values for the IC50 (in the data set with Vero; in data set [13]) were 113 µM and above 90.5 µM, respectively.

Regarding `COc1c(N2CC(C)OC(C)C2)c(F)cc2c(=O)c(C(=O)O)cn(C3CC3)c12` (stereo not drawn), the MIC in data set [1] was 16 µM (≈ 6.25 µg/mL); in [2], 3.99 µM (≈ 1.56 µg/mL). Moreover, in the data set on Vero, half-maximal inhibition (IC50) was put at 160 µM.

On to `COc1c(N2CCC(n3c(=O)[nH]c4cc(Cl)ccc43)CC2)c(F)cc2c(=O)c(C(=O)O)cn(C3CC3)c12`, for which the MIC in data set [1] and in data set [2] was 5.94 µM (≈ 3.13 µg/mL) throughout.

For `COc1c(N2CCC(O)(c3ccc(Cl)cc3)CC2)c(F)c([N+](=O)[O-])c2c(=O)c(C(=O)O)cn(C3CC3)c12`, the MIC in [1] amounted to 11.8 µM (≈ 6.25 µg/mL); in [2], 5.88 µM (≈ 3.13 µg/mL).

As to `COc1c(N2CCN(Cc3ccc4c(c3)OCO4)CC2)c(F)cc2c(=O)c(C(=O)O)cn(C3CC3)c12`, the MIC in data set [1] was determined as 3.15 µM (≈ 1.56 µg/mL); in data set [2] it was 1.57 µM (≈ 0.778 µg/mL). Moreover, the IC50 in the data set on Vero is 126 µM; in [13], above 101 µM.

Turning to `COc1ccc(CC2C3=C(CCCC3)CCN2c2c(F)c(N)c3c(=O)c(C(=O)O)cn(C4CC4)c3c2OC)cc1` (stereo not drawn), the values for the MIC in [1] and in data set [2] were 5.72 µM (≈ 3.13 µg/mL) and 2.85 µM (≈ 1.56 µg/mL), respectively. In the data set with Vero, this compound displayed a half-inhibitory concentration (IC50) of 114 µM.

Take `COc1c(N2CCC3(CC2)OCCO3)c(F)c([N+](=O)[O-])c2c(=O)c(C(=O)O)cn(C3CC3)c12`: the minimum inhibitory concentration (MIC) in data set [1] stood at 6.75 µM (≈ 3.13 µg/mL); in [2], 0.84 µM (≈ 0.389 µg/mL). Inhibition in the data set on Vero was half-maximal at 135 µM (IC50).

Take `COc1c(N2CCc3ccccc3C2C(=O)NC(C)(C)C)c(F)cc2c(=O)c(C(=O)O)cn(C3CC3)c12` (stereo not drawn): the MIC in data set [1] worked out at 49.3 µM (≈ 25 µg/mL); in data set [2] it was 12.3 µM (≈ 6.25 µg/mL).

As to `COc1c(N2CCC(O)(c3ccc(Cl)cc3)CC2)c(F)cc2c(=O)c(C(=O)O)cn(C3CC3)c12`, the values for the MIC in data set [1] and in data set [2] were 12.8 µM (≈ 6.25 µg/mL) and 6.43 µM (≈ 3.13 µg/mL), respectively.

As to `COc1c(N2CCN(Cc3ccc4c(c3)OCO4)CC2)c(F)c([N+](=O)[O-])c2c(=O)c(C(=O)O)cn(C3CC3)c12`, the MIC in data set [1] came to 1.44 µM (≈ 0.778 µg/mL); in data set [2], 0.35 µM (≈ 0.189 µg/mL). For the same compound, in the data set on Vero, 116 µM corresponded to half-maximal inhibition (IC50). Besides, the Activity in the data set on Mus musculus [3] is on record as 0.27 mm; in the data set on Mus musculus [4], 0.28 mm; with Mus musculus [5] it was 0.3 mm; in the data set on Mus musculus [6], 0.33 mm; in the data set with Mus musculus [7], 0.31 mm; in the data set with Mus musculus [8], “Non-toxic”. Moreover, the Activity entry in the data set with Mus musculus [9] was “Non-toxic”.

Take `COc1c(N2CCSCC2)c(F)cc2c(=O)c(C(=O)O)cn(C3CC3)c12`: the MIC in [1] is 4.12 µM (≈ 1.56 µg/mL); in [2] it was 2.06 µM (≈ 0.78 µg/mL). The compound also gave an IC50 in the data set on Vero of 165 µM.

Regarding `COc1c(N2CCN(C)C(c3ccccc3)C2)c(F)cc2c(=O)c(C(=O)O)cn(C3CC3)c12` (stereo not drawn), the values for the MIC in data set [1] and in [2] were 27.7 µM (≈ 12.5 µg/mL) and 13.8 µM (≈ 6.25 µg/mL), respectively.
